In ChEMBL document CHEMBL1124864, “Synthesis and biological evaluation of new antimuscarinic compounds with amidine basic centers. A useful bioisosteric replacement of classical cationic heads” (J Med Chem, 1990):

How the values were obtained:
[1] = biological target: T1, Muscarinic acetylcholine receptor M1 (Rattus norvegicus, UniProt P08482); test: In vitro receptor binding against Muscarinic acetylcholine receptor M1 in rat cerebral cortex was determined using [3H]pirenzepine; assay type: tissue-based
T1 sequence (P08482 whole entry): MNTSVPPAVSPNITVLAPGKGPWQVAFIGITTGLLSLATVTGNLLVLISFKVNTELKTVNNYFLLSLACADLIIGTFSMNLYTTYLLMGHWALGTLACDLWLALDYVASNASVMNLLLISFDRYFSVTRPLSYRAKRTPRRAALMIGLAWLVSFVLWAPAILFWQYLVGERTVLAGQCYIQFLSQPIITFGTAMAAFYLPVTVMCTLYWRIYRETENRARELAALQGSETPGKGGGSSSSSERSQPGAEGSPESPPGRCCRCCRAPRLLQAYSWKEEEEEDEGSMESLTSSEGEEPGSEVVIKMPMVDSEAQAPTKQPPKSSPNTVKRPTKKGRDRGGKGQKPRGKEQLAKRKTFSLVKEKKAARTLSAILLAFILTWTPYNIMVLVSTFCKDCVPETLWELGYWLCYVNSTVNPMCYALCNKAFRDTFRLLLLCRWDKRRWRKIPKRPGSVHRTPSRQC
How it was run: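 Rat cortex, heart or submandibular gland homogenates in Na+-Mg2+-HEPES pH 7.4, incubated 45 min at 30 °C with radioligand plus varying cold ligand. Separated by centrifugation, pellets washed and counted, in triplicate. KD from IC50 by nonlinear regression with Cheng–Prusoff correction; Hill slopes by linear regression.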

Cavia porcellus [2] = organism: Cavia porcellus; test: In vitro functional studies in guinea pig ileum
Rattus norvegicus [3] = test: In vivo activity against oxotremorine induced salivation in rat (iv)
[4] = biological target: T2, Muscarinic acetylcholine receptor M2 (Rattus norvegicus, UniProt P10980); test: In vitro receptor binding against Muscarinic acetylcholine receptor M2 in rat heart was determined using [3H]NMS
T2 sequence (P10980 whole entry): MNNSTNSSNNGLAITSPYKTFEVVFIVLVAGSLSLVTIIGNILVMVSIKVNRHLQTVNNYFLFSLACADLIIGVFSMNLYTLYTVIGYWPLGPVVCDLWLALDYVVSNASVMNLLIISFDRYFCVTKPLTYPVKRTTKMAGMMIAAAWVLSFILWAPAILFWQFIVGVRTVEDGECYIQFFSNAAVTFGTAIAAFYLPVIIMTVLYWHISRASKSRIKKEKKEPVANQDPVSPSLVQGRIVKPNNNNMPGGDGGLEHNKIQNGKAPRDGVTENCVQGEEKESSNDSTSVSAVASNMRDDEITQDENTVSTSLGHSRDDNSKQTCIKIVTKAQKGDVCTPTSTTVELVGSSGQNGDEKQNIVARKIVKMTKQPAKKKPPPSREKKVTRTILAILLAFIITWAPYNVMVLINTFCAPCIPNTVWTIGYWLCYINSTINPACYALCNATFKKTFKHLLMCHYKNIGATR

Rattus norvegicus [5] = test: […] activity against carbachol-induced colonic spasms in rat (iv); assay type: functional
How it was run: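 Compounds given iv 2 min before each spasmogen dose. Percent inhibition of pretreatment contractions; ED50 with 95% confidence limits from linear regression of log dose-response curves.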

[6] = biological target: Muscarinic acetylcholine receptor M3 (Rattus norvegicus, UniProt P08483); test: In vitro receptor binding against Muscarinic acetylcholine receptor M3 in rat submandibular gland was determined using [3H]NMS
Rattus norvegicus [7] = test: In vivo activity against oxotremorine induced tremors in rat (iv)
Cavia porcellus [8] = organism: Cavia porcellus; test: In vitro functional studies in guinea pig left atrium; conditions: Cardiac atrium
[9] = pKa value was determined; assay type: physicochemical
How it was run: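 Macroscopic pKa measured by potentiometric titration in water containing a few milliliters of methanol, with a glass electrode.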

Sequence of Muscarinic acetylcholine receptor M3 (P08483 whole entry): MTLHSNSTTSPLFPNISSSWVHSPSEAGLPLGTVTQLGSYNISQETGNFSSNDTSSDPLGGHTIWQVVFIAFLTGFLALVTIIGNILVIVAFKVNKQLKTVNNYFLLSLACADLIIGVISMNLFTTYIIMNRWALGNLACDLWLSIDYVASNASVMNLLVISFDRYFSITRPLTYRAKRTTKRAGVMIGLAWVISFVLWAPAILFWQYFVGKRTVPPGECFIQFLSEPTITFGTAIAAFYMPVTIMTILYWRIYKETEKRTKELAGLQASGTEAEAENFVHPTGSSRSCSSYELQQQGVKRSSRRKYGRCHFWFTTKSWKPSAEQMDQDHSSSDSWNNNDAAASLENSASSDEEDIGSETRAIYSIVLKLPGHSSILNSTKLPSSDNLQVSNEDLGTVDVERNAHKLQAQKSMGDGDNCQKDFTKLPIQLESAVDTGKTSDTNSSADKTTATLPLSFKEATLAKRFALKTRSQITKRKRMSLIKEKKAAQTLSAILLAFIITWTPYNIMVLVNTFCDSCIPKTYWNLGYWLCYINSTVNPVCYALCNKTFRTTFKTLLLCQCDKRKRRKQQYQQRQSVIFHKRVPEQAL

SMILES: CCCC[N+]1(C)C2CC(OC(=O)C(CO)c3ccccc3)CC1C1OC12.[Br-] (centres undefined)
- Kd [1]: 300 nM
- Kb (Cavia porcellus [2]): 56.3 nM
- ED50 (Rattus norvegicus [3]): 385 µg/kg
- Kd [4]: 220 nM
- ED50 (Rattus norvegicus [5]): 52.9 µg/kg
- Kd [6]: 220 nM
- ED50 (Rattus norvegicus [7]): > 3 mg/kg
- Kb (Cavia porcellus [8]): 58.4 nM

SMILES: C[N+]1(C)C2CC(OC(=O)C(CO)c3ccccc3)CC1C1OC12 (centres undefined)
- Kb (Cavia porcellus [2]): 0.17 nM
- Kb (Cavia porcellus [8]): 0.38 nM

SMILES: O=C(O[C@@H]1C[C@@H]2N[C@H](C1)[C@@H]1O[C@@H]12)[C@H](CO)c1ccccc1
- pKa [9]: 7.09

SMILES: CC(=N)N1C2CC(OC(=O)C(CO)c3ccccc3)CC1C1OC12.Cl (centres undefined)
- Kd [1]: 3.4 nM
- Kb (Cavia porcellus [2]): 1.55 nM
- ED50 (Rattus norvegicus [3]): 4.1 µg/kg
- Kd [4]: 6.7 nM
- ED50 (Rattus norvegicus [5]): 3.9 µg/kg
- Kd [6]: 3.5 nM
- ED50 (Rattus norvegicus [7]): 1.7 mg/kg
- pKa [9]: 10.7
- Kb (Cavia porcellus [8]): 5.02 nM

SMILES: Cl.N=CN1C2CC(OC(=O)C(CO)c3ccccc3)CC1C1OC12 (centres undefined)
- Kd [1]: 3.6 nM
- Kb (Cavia porcellus [2]): 1.68 nM
- ED50 (Rattus norvegicus [3]): 2.45 µg/kg
- Kd [4]: 10 nM
- ED50 (Rattus norvegicus [5]): 6.1 µg/kg
- Kd [6]: 5 nM
- ED50 (Rattus norvegicus [7]): 1.3 mg/kg
- pKa [9]: 9.78
- Kb (Cavia porcellus [8]): 6.55 nM

SMILES: Cl.N=CN1C2CCC1CC(OC(=O)C(CO)c1ccccc1)C2 (centres undefined)
- Kd [1]: 1.1 nM
- Kb (Cavia porcellus [2]): 0.72 nM
- ED50 (Rattus norvegicus [3]): 3.9 µg/kg
- Kd [4]: 1.6 nM
- ED50 (Rattus norvegicus [5]): 3.5 µg/kg
- Kd [6]: 1.4 nM
- ED50 (Rattus norvegicus [7]): > 10 mg/kg
- pKa [9]: 10.3
- Kb (Cavia porcellus [8]): 1.59 nM

SMILES: Cl.N=C(N)N1C2CC(OC(=O)C(CO)c3ccccc3)CC1C1OC12 (centres undefined)
- Kd [1]: 7.5 nM
- Kb (Cavia porcellus [2]): 5.18 nM
- ED50 (Rattus norvegicus [3]): 18.8 µg/kg
- Kd [4]: 23 nM
- ED50 (Rattus norvegicus [5]): 18.6 µg/kg
- Kd [6]: 4.5 nM
- ED50 (Rattus norvegicus [7]): > 3 mg/kg
- pKa [9]: 10.8
- Kb (Cavia porcellus [8]): 16.4 nM

SMILES: CC(=N)N1C2CCC1CC(OC(=O)C(CO)c1ccccc1)C2.Cl (centres undefined)
- Kd [1]: 2 nM
- Kb (Cavia porcellus [2]): 1.61 nM
- ED50 (Rattus norvegicus [3]): 6.2 µg/kg
- Kd [4]: 10 nM
- ED50 (Rattus norvegicus [5]): 3.3 µg/kg
- Kd [6]: 3.1 nM
- ED50 (Rattus norvegicus [7]): > 10 mg/kg
- pKa [9]: 10.9
- Kb (Cavia porcellus [8]): 3.17 nM

SMILES: Cl.N=C(N)N1C2CCC1CC(OC(=O)C(CO)c1ccccc1)C2 (centres undefined)
- Kd [1]: 7 nM
- Kb (Cavia porcellus [2]): 1.92 nM
- ED50 (Rattus norvegicus [3]): 5.8 µg/kg
- Kd [4]: 11 nM
- ED50 (Rattus norvegicus [5]): 9.8 µg/kg
- Kd [6]: 2.5 nM
- ED50 (Rattus norvegicus [7]): > 3 mg/kg
- pKa [9]: 11.6
- Kb (Cavia porcellus [8]): 3.06 nM

SMILES: C[N+]1(C)[C@@H]2CC[C@H]1C[C@@H](OC(=O)C(CO)c1ccccc1)C2 (some centres undefined) [ATROPINE METHYLBROMIDE]
- Kb (Cavia porcellus [2]): 0.71 nM
- Kd [4]: 2.7 nM
- Kd [6]: 2.6 nM
- Kb (Cavia porcellus [8]): 1.29 nM

SMILES: CN1[C@@H]2CC[C@H]1C[C@@H](OC(=O)C(CO)c1ccccc1)C2 (some centres undefined) [ATROPINE]
- Kb (Cavia porcellus [2]): 3.16 nM
- ED50 (Rattus norvegicus [3]): 8.6 µg/kg
- ED50 (Rattus norvegicus [5]): 4.5 µg/kg
- ED50 (Rattus norvegicus [7]): 0.453 mg/kg
- Kb (Cavia porcellus [8]): 0.66 nM

SMILES: CN1[C@@H]2C[C@@H](OC(=O)[C@H](CO)c3ccccc3)C[C@H]1[C@@H]1O[C@@H]12 [SCOPOLAMINE]
- Kb (Cavia porcellus [2]): 0.4 nM
- ED50 (Rattus norvegicus [3]): 2.6 µg/kg
- ED50 (Rattus norvegicus [5]): 5.8 µg/kg
- ED50 (Rattus norvegicus [7]): 0.011 mg/kg
- Kb (Cavia porcellus [8]): 0.17 nM
